Where “and” joins values, the source holds several entries; their conditions need not be identical. Equal values may be shown once.

Test [1] has as its target T1, Mu-type opioid receptor (Homo sapiens, UniProt P35372). As to the kind of experiment: Percent inhibition of [3H]DAMGO binding to rat brain mu-opioid receptor at 100 uM. Conditions: target entry is the homologue from another species.
Test [2] addresses Sodium-dependent dopamine transporter (Rattus norvegicus) (UniProt P23977). The test is described as follows: Percent inhibition of [3H]DA uptake in rat brain tissue at 100 uM. The class given is functional, tissue-based. The gist of the method: (§1)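 Rat caudate-putamen chopped into 225 µm slices, suspended in oxygenated modified Krebs-HEPES buffer at 37 °C. Tissue preincubated 5 min with drug, then [3H]dopamine (final 15 nM) added for 5 min. Uptake stopped with ice-cold buffer and filtration; accumulated label extracted and counted by liquid scintillation. Specific uptake reported after subtracting filter binding. Single-concentration values are % inhibition at 100 µM.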

For test [3] the target is unchanged. As to the kind of experiment: Percent inhibition of [3H]WIN-35428 binding to rat Dopamine transporter at 100 uM. The gist of the method: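 Male Sprague-Dawley rat caudate-putamen membranes in modified Krebs-HEPES buffer, pH 7.4. Drug preincubated 5 min, then [3H]WIN 35,428 (final 1.5 nM) added for 1 h on ice, followed by filtration. Value is % inhibition at 100 µM.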

Test [4] addresses T2, Norepinephrine transporter (Rattus norvegicus, UniProt Q9WTR4). As to the kind of experiment: Inhibition of [3H]nisoxetine binding to rat norepinephrine transporter at 10 uM. The gist of the method: (§2)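 Male Sprague-Dawley rat frontal cortex membranes in 50 mM Tris, 120 mM NaCl, 5 mM KCl, pH 7.4, 8 mg tissue per tube. Incubated with [3H]nisoxetine (final 0.5 nM) for 1 h on ice, then filtered. Desipramine defines nonspecific binding. Single-concentration values are % specific binding remaining at 10 µM. Mean ± SEM of three experiments in triplicate.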

The target of test [5] is T1, Mu-type opioid receptor. As to the kind of experiment: Inhibition of [3H]DAMGO binding to mu-opioid receptor.
The nature of test [6]: Ratio of binding affinity of mu-opioid receptor and serotonin transporter.
In test [7] the target is T3, Sodium-dependent dopamine transporter (Rattus norvegicus, UniProt P23977). The test is described as follows: Inhibitory concentration against [3H]DA uptake in rat brain tissue. In kind it is functional, tissue-based. The gist of the method: as §1
The target of test [8] is T2, Norepinephrine transporter. As to the kind of experiment: Inhibition of [3H]-nisoxetine binding to rat norepinephrine transporter. The gist of the method:
as §2

Test [9] concerns the target Sodium-dependent dopamine transporter (Rattus norvegicus) (UniProt P23977). As to conditions: Brain, 100 uM.
The target of test [10] is T4, Monoamine transporters; serotonin & dopamine (Homo sapiens) (UniProt P31645+Q01959). The test is described as follows: Ratio of binding affinity of dopamine and serotonin transporters. The class given is protein assay. The gist of the method: (§3)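 Ratio of Ki values, DAT/SERT. DAT Ki from [3H]WIN 35,428 (1.5 nM) competition in rat caudate-putamen membranes on ice, 1 h. SERT Ki from [3H]paroxetine (0.2 nM) binding to rat midbrain membranes, 90 min at room temperature, with 1 µM citalopram defining nonspecific binding.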

Test [11] deals with Sodium-dependent dopamine transporter (Rattus norvegicus) (UniProt P23977). Conditions: Brain, 100 uM. This is another data set of the same source.
The target of test [12] is Norepinephrine transporter (Rattus norvegicus) (UniProt Q9WTR4). The test is described as follows: Percent inhibition of [3H]nisoxetine binding to norepinephrine transporter at 10 uM.
A short description of test [13]: Ratio of binding affinity of mu-opioid receptor and dopamine transporter.
Test [14] addresses T4, Monoamine transporters; serotonin & dopamine (Homo sapiens). The test is described as follows: Ratio of binding affinity of dopamine and Serotonin transporters. In kind it is protein assay. The gist of the method:
as §3

Test [15] concerns the target T1, Mu-type opioid receptor. The test is described as follows: Inhibition of [3H]-DAMGO binding to mu-opioid receptor.
The target of test [16] is Sodium-dependent dopamine transporter (Rattus norvegicus) (UniProt P23977). As to the kind of experiment: Percent inhibition of [3H]dopamine uptake in rat brain tissue at 100 uM. The class given is functional, tissue-based. The gist of the method:
as §1

Test [17] in a line: Ratio of binding affinity of mu-opioid receptor and Serotonin transporter.
Test [18] concerns the target T1, Mu-type opioid receptor. As to the kind of experiment: Inhibition of [3H]DAMGO binding to mu-opioid receptor at 100 uM.
In test [19] the target is T1, Mu-type opioid receptor. The test is described as follows: Inhibition of [3H]-DAMGO binding to mu opioid receptor at 10 uM.
The nature of test [20]: Ratio of binding affinity of mu-opioid receptor and dopamine taransporter.
In test [21] the target is T3, Sodium-dependent dopamine transporter. As to the kind of experiment: Inhibitory concentration against [3H]dopamine uptake in rat brain tissue. The class given is functional, tissue-based. The gist of the method: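 Rat caudate-putamen chopped into 225 µm slices, suspended in Krebs-HEPES buffer pregassed with 95% O2/5% CO2 at 37 °C. Tissue preincubated 5 min with or without drug (highest 100 µM), then [3H]dopamine (15 nM final) added for 5 min. Stopped with ice-cold buffer and filtration; accumulated label extracted and counted by scintillation; filter binding subtracted. Three experiments in triplicate.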

For test [22] the target is unchanged. As to the kind of experiment: Inhibition of [3H]-DA uptake in rat brain. In kind it is functional, tissue-based. The gist of the method:
as §1

A short description of test [23]: Ratio of binding affinity for mu-opioid receptor and dopamine transporter.
Test [24] addresses T4, Monoamine transporters; serotonin & dopamine (Homo sapiens). The test is described as follows: Ratio of binding affinity for dopamine and serotonin transporters. In kind it is protein assay. The gist of the method: as §3

T1 sequence (P35372 whole entry): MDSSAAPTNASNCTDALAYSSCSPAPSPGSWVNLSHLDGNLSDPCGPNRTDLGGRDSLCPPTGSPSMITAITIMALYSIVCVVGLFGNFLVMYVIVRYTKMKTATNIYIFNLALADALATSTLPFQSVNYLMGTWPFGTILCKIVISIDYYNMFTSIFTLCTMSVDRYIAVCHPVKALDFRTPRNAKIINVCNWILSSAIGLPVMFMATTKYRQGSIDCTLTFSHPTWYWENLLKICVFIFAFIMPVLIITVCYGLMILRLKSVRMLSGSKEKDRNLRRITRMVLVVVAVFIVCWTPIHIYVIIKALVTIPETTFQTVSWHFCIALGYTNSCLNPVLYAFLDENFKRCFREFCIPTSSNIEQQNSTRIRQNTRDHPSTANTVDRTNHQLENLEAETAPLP
T4 sequence (P31645 whole entry, looked up): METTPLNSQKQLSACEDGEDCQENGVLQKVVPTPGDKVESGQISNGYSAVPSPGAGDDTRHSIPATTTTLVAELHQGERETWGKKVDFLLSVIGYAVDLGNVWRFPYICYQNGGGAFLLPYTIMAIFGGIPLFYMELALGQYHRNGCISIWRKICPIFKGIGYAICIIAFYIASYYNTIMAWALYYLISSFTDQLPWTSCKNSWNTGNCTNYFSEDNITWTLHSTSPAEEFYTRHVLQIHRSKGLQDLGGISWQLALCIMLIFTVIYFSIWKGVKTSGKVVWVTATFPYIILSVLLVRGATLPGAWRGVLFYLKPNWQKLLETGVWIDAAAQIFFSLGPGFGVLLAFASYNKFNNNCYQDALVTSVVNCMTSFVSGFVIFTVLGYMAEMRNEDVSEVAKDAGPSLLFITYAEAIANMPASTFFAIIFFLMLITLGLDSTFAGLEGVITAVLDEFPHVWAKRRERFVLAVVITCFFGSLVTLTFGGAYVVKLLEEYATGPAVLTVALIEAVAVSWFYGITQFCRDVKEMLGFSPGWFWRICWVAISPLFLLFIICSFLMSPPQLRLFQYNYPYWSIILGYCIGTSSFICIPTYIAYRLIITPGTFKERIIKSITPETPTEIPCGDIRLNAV
T4 sequence (Q01959 whole entry, looked up): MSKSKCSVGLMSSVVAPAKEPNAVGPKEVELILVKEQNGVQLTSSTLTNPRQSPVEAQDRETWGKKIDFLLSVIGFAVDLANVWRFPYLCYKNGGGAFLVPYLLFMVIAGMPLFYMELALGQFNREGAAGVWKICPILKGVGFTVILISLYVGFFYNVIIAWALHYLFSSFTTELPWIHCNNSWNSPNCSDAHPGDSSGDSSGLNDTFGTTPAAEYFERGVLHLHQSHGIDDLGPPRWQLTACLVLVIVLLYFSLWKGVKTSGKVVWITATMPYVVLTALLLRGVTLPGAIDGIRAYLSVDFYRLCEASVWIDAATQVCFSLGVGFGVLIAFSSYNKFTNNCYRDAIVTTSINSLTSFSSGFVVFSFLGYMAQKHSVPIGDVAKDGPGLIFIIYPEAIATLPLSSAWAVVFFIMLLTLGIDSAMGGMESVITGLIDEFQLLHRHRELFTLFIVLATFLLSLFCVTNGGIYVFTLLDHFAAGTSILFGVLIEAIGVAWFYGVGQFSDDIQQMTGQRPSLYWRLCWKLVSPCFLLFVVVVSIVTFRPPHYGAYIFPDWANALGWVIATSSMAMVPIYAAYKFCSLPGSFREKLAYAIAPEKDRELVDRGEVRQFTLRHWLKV
Sodium-dependent dopamine transporter (Rattus norvegicus), sequence (P23977 whole entry): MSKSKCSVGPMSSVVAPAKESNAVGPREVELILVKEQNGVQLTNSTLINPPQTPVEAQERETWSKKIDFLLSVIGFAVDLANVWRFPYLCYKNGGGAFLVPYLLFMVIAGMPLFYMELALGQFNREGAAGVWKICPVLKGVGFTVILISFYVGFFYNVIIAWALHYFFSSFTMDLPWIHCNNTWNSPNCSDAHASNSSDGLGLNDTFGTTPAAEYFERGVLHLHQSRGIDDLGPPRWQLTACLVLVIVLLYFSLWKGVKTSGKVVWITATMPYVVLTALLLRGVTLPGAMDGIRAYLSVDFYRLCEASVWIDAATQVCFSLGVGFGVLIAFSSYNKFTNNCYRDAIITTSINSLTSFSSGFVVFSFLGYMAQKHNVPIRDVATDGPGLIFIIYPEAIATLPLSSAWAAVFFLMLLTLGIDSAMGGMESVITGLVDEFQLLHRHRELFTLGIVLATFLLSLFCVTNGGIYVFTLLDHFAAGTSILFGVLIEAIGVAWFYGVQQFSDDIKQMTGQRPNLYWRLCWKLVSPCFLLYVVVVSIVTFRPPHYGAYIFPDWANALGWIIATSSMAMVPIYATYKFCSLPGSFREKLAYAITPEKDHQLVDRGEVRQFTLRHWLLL
T3 sequence (P23977 whole entry): as above
T2 sequence (Q9WTR4 whole entry): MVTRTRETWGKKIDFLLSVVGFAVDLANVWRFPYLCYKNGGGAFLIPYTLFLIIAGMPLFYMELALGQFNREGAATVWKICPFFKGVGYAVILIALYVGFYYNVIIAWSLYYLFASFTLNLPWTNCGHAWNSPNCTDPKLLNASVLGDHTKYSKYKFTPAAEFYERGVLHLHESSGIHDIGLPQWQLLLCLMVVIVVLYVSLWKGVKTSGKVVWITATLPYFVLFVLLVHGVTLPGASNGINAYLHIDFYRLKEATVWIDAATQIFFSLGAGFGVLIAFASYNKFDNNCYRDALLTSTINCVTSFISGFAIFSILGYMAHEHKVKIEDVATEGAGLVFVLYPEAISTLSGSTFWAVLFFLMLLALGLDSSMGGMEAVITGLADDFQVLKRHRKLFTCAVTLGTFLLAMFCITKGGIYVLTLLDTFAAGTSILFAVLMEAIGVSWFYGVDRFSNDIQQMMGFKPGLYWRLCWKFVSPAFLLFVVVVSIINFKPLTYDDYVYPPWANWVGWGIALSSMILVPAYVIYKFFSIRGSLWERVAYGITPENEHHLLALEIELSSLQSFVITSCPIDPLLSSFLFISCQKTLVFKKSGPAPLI
Norepinephrine transporter (Rattus norvegicus), sequence (Q9WTR4 as listed by the source): as the sequence (Q9WTR4 whole entry) above

As for `CN1CCC(C#N)(c2ccc(F)cc2)CC1`, the inhibition was 15% at Mu-type opioid receptor [1], 8% in [2] and 45% in test [3]. The compound further registered a Ki in test [4] of 101 µM.
Take `CCOC(=O)C1(c2ccc(I)cc2)CCN(C)CC1`: the Ki on Mu-type opioid receptor [5] is 2.35 µM; in test [8], 519 µM. In addition, the Ratio in test [6] was 111. The same compound returned an IC50 in [7] of 11.1 µM.
With `Cc1ccc(C2(C#N)CCN(C)CC2)cc1`, the inhibition came to 46% in test [9], 22% in [11] and 103% in test [12]. Besides, the Ki at Mu-type opioid receptor [5] was 40.6 µM. Also, the figures for the Ratio in test [6], in [10] and in [13] were 2.96, 3.05 and 0.97, respectively.
Take `CCOC(=O)C1(c2ccc(F)cc2)CCN(C)CC1`: the Ratio in test [14] came to 34.7; at Mu-type opioid receptor [15], 0.14; in [17], 4.77. The inhibition in [16] turned out to be 47%; in test [12], 71.9%.
Take `CN1CCC(C#N)(c2ccc(Cl)cc2)CC1`: the affinity on Mu-type opioid receptor [18], expressed as Ki, was 36.8 µM. Moreover, the inhibition turned out to be 51% at Mu-type opioid receptor [1], 36% in [2] and 106% in test [12]. Also, the Ratio in [6] amounted to 0.18; in test [10], 4.31; in test [13] it was 1.67.
For `CN1CCC(C#N)(c2ccc(I)cc2)CC1`, the Ki at Mu-type opioid receptor [18] amounted to 17.3 µM. The figures for the inhibition on Mu-type opioid receptor [1] and at Mu-type opioid receptor [19] were 61% and 93.6%, respectively. The Ratio turned out to be 40.2 in test [6], 2.07 in [20] and 19.4 in [10]. The same compound returned an IC50 in [21] of 36.7 µM.
With `CCOC(=O)C1(c2ccc(Cl)cc2)CCN(C)CC1`, the Ki at Mu-type opioid receptor [5] stood at 4.41 µM; in [8], 601 µM. For the same compound, inhibition in test [22] was half-maximal at 26.9 µM (IC50). The Ratio in [6] worked out at 15.9; in [10], 14.8; in test [13], 1.08.
Turning to `CCOC(=O)C1(c2ccc3ccccc3c2)CCN(C)CC1`, the Ki was found to be 2.03 µM on Mu-type opioid receptor [5] and 71.1 µM in test [8]. Also, the Ratio was 282 in test [6], 158 in test [10] and 1.78 in test [13]. For the same compound, the inhibition in [16] was 16%. Moreover, the IC50 in test [7] is 3.19 µM and 11.6 µM.
As for `CCOC(=O)C1(c2ccc(C)cc2)CCN(C)CC1`, the affinity at Mu-type opioid receptor [5] corresponds to a Ki of 2.67 µM. For the same compound, the Ratio is 1.66 in test [6], 7.69 in test [10] and 0.22 in test [13]. Half-maximal inhibition in test [7] (IC50) was put at 76.2 µM. For the same compound, the inhibition in test [12] came to 57.6%.
For the compound `CN1CCC(C#N)(c2ccc3ccccc3c2)CC1`, the inhibition constant Ki at Mu-type opioid receptor [18] is 15.4 µM. Besides, the inhibition at Mu-type opioid receptor [1] amounted to 61%; in test [16] it was 11%; in [12], 88.1%. Also, the Ratio in test [6] amounted to 123; in test [10], 18.9; in [13] it was 6.53.
For `CN1CCC(C#N)(c2ccc(Cl)c(Cl)c2)CC1`, the Ratio in [23] is 15; in test [6] it was 49.7; in test [24] it was 3.32. On Mu-type opioid receptor [5], the affinity corresponds to a Ki of 40 µM. In addition, the inhibition at Mu-type opioid receptor [1] came out at 46%; in [12] it was 94.1%. The IC50 in test [22] was 11.1 µM.
With `CCOC(=O)C1(c2ccc(Cl)c(Cl)c2)CCN(C)CC1`, the results for the Ki (on Mu-type opioid receptor [5]; in test [8]) were 2.04 µM and 74.5 µM, respectively. In addition, the Ratio in [6] was found to be 109; in test [10], 6.68; in test [13], 16.3. Also, in [16], the inhibition was 22%. Also, in test [7], the IC50 was 6.01 µM and 1.4 µM.

The values are drawn from ChEMBL document CHEMBL1142692, “Synthesis and biological evaluation of meperidine analogues at monoamine transporters” (J Med Chem, 2005).
